Among the data in ChEMBL document CHEMBL1157796, “Coumarins from Galipea panamensis and Their Activity against Leishmania panamensis” (J Nat Prod, 2010) are EC50, CC50 and selectivity ratio values, retold here.

Series [1] deals with Leishmania panamensis. As to the kind of experiment: Antimicrobial activity against Leishmania panamensis M/HOM//87/UA140 transfected with p6.5-egfp after 72 hrs by MTT assay. The conditions noted are these: M/HOM//87/UA140, 72 h. Type of series: functional, organism-based. In outline:
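Axenic amastigotes of L. panamensis M/HOM//87/UA140 epirGFP strain (1 × 10^6 parasites/mL) incubated at 32 °C in Schneider's Drosophila medium pH 5.2 with 20% heat-inactivated FCS. Six concentrations, 3.1-100 µg/mL, from DMSO solutions, 72 h. MTT then added for 4 h, stopped with 2-propanol/SDS, OD 570 nm. DMSO-treated and untreated parasites as controls, amphotericin B as reference. Two independent experiments in triplicate, EC50 by Probit analysis.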
For orientation: Formazan colour is commonly taken as a measure of viable cells.

Series [2] in a line: Cytotoxicity against human U937 cells. The class given is cell-based, U-937.
Series [3] can be described thus: Selectivity index, ratio of CC50 for human U937 cells to EC50 for Leishmania panamensis M/HOM//87/UA140. Type of series: toxicity, cell-based, U-937. The conditions noted are these: read-out: Selectivity Index.

In brackets after ≈: the same amount, converted by molar mass.

The EC50 is the midpoint of the concentration-response curve. Low readings indicate greater potency, high ones weaker potency. In general, CC50 refers to the concentration giving 50% cytotoxicity. Higher therefore signals lower toxicity to the cells. Compound `C=C(C)[C@H]1O[C@@H]1c1c(OC[C@H]2OC2(C)C)ccc2ccc(=O)oc12` (relative stereo) yielded an EC50 in series [1] of 10 µg/mL (≈ 30.5 µM). In series [2], this compound displayed a CC50 of 9.7 µg/mL (≈ 29.5 µM). The selectivity ratio in series [3] amounted to 1.
Taken in the same sequence, the figures for `COc1ccc2ccc(=O)oc2c1-c1cocc1C` were 10 µg/mL (≈ 39 µM), 33 µg/mL (≈ 129 µM) and 3.
Regarding `COc1ccc2ccc(=O)oc2c1C(C=O)=C(C)C` [MURRALONGIN], in series [1], the EC50 was more than 100 µg/mL. The same compound yielded a CC50 in series [2] of 121 µg/mL (≈ 470 µM).
In series [2], `C=C(C)[C@H]1O[C@@H]1c1c(OC)ccc2ccc(=O)oc12` [PHEBALOSIN] displayed a cytotoxic concentration (CC50) of 20.7 µg/mL (≈ 80.1 µM). Moreover, the selectivity ratio in series [3] was determined as 1.5.
